In PubChem BioAssay:
Active and inactive are the calls of the source.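 How the source made its calls, unless noted: active means GFP response above 150% of the DMSO level; inconclusive means fewer than 70 events counted for a yeast strain; inactive means the rest.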

Legend:
[1] = RPL19A-GFP modulators, yeast TOR pathway, confirmation, cell-based, S. cerevisiae, flow cytometry, cherry picks, mother/daughter gates (AID 2270;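 active means GFP response below 50% of the DMSO control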); conditions: S. cerevisiae RPL19A-GFP strain, 3 h, at 10 µM, stronger effect = lower value, 100 = same GFP as DMSO wells
[2] = LAP4-GFP expression modulators in yeast, confirmation, cell-based, cherry picks, flow cytometry, mother/daughter gates (AID 2271;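 active means GFP response above 150% of the DMSO control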;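 further: ratio of sample to DMSO plate mean so 100% equals DMSO level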); conditions: S. cerevisiae LAP4-GFP strain, 3 h, at 10 µM, stronger effect = higher value, 100 means same as DMSO control
Outline: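 Test system: GFP-fusion yeast strain / Amount: 0.2 OD600 cells / Buffer or medium: SC medium / Dosing: 10 µM single dose / Incubation: compound exposure 3 h at 30 °C, end-over-end rotation / Detection: HT flow cytometry, GFP fluorescence channel / Evaluation: median GFP fluorescence as percent of plate-mean DMSO wells / Control set: DMSO-only negative wells, rapamycin 400 ng/mL positive wells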

[3] = modulators of MEP2-GFP levels in yeast, confirmation, S. cerevisiae, flow cytometry GFP, cherry picks (AID 2272;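 active means GFP response above 150% of the DMSO control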;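 further: ratio of well signal to plate DMSO mean so 100% equals DMSO level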); conditions: S. cerevisiae MEP2-GFP strain, 3 h, at 10 µM, stronger effect = higher value
[4] = AGP1-GFP expression modulators, hit retest, confirmation, cell-based, flow cytometry, S. cerevisiae, cherry picks (AID 2273);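 further: median GFP channel fluorescence over the whole cell population gate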; conditions: S. cerevisiae AGP1-GFP strain, 3 h, at 10 µM
[5] = modulators of CIT2-GFP expression in yeast, confirmation, S. cerevisiae, GFP fusion, cherry picks, mother/daughter gates (AID 2274); conditions: S. cerevisiae CIT2-GFP strain, flow cytometry, 3 h, at 10 µM, stronger effect = higher value
[6] = measured here: daughter cell gate
[7] = measured here: mother cell gate
[8] = measured here: daughter cell gate response
[9] = measured here: mother cell gate response

Row | SMILES | GFP response vs DMSO [1] | GFP response vs DMSO [1, 6] [%] | GFP response vs DMSO [1, 7] [%] | GFP response relative to DMSO [2] | GFP response relative to DMSO [2, 8] [%] | GFP response relative to DMSO [2, 9] [%] | GFP response vs DMSO [3] | GFP response, % of DMSO [4] | GFP response, % of DMSO [5] | GFP response, % of DMSO [5, 6] [%] | GFP response, % of DMSO [5, 7] [%]
1 | Oc1c(Br)cc(Br)cc1C=NCc1ccccc1 | 101% (inactive) | 91.3 | 101 | 135% (inactive) | 105 | 137 | 112% (inactive) | 99.7% (inactive) | 104% (inactive) | 108 | 92.1
2 | CC[n+]1ccc(/C=C/c2c[nH]c3ccccc23)cc1 | 100% (inactive) | 101 | 98.8 | 104% (inactive) | 104 | 105 | 128% (inactive) | 102% (inactive) | 117% (inactive) | 119 | 119
3 | COc1cc(SSc2cc(OC)cc([N+](=O)[O-])c2N)c(N)c([N+](=O)[O-])c1 | 89% (inactive) | 78.4 | 80.4 | 265% (active) | 153 | 252 | 118% (inactive) | 124% (inactive) | 145% (inactive) | 112 | 143
4 | CCC(=O)Nc1ccc(NC(=O)c2oc3ccccc3c2C)cc1 | 101% (inactive) | 95 | 96.3 | 99.8% (inactive) | 100 | 101 | 102% (inactive) | 93.9% (inactive) | 103% (inactive) | 99.7 | 102
5 | O=C(O)c1ccc(N/N=C/C(Br)=C/c2ccccc2)cc1 | 98.4% (inactive) | 97 | 96.7 | 131% (inactive) | 130 | 130 | 97.5% (inactive) | 94.7% (inactive) | 90.7% (inactive) | 92.7 | 85.1
6 | CCOC(=O)C(CC)Sc1ncnc2c1nnn2-c1ccc(F)cc1 (stereo not drawn) | 94.8% (inactive) | 95.1 | 95.8 | 101% (inactive) | 101 | 99.3 | 96.2% (inactive) | 94.8% (inactive) | 96.9% (inactive) | 97.2 | 97.3
7 | CN(C)c1ccc(N=Cc2nc(-c3ccccc3)oc2OC(=O)c2ccccc2)cc1 | 98.6% (inactive) | 100 | 98.5 | 105% (inactive) | 103 | 105 | 115% (inactive) | 111% (inactive) | 107% (inactive) | 103 | 107
8 | O=C(Nc1ccc(S(=O)(=O)N2CCOCC2)cc1)c1ccc([N+](=O)[O-])cc1Cl | 99.6% (inactive) | 101 | 99.7 | 94.1% (inactive) | 94.4 | 94 | 102% (inactive) | 91.7% (inactive) | 101% (inactive) | 103 | 99.7
9 | Cc1ccc(-c2nc(NC(=O)c3nn(C)cc3[N+](=O)[O-])sc2C)cc1 | 100% (inactive) | 97.3 | 101 | 98.7% (inactive) | 97.2 | 101 | 102% (inactive) | 101% (inactive) | 96.5% (inactive) | 91.5 | 97.7
10 | O=C(NC(c1ccccc1)C(Cl)Cl)c1ccccc1 (stereo not drawn) | 94.7% (inactive) | 98.4 | 92.9 | 97.7% (inactive) | 104 | 93.4 | 128% (inactive) | 125% (inactive) | 107% (inactive) | 108 | 106
11 | O=C1C2C3C=CC(C4CC34)C2C(=O)N1/N=C/c1ccc([N+](=O)[O-])o1 (stereo not drawn) | 101% (inactive) | 105 | 95.8 | 129% (inactive) | 122 | 120 | 106% (inactive) | 101% (inactive) | 107% (inactive) | 112 | 100
12 | O=C(/C=C/c1ccc(O)cc1)c1ccc(O)cc1O | 93.7% (inactive) | 92.9 | 94.6 | 96.7% (inactive) | 97.6 | 96.1 | 102% (inactive) | 109% (inactive) | 103% (inactive) | 103 | 102
13 | O=S(=O)(CCN(CCS(=O)(=O)C(F)(F)F)CC1CCCO1)C(F)(F)F (stereo not drawn) | 92.9% (inactive) | 96.2 | 86.3 | 219% (active) | 179 | 210 | 118% (inactive) | 94.5% (inactive) | 111% (inactive) | 115 | 96.8
